In test [1] the target is T1, Dopamine receptor (Bos taurus, UniProt Q95136+P20288). The test is described as follows: In vitro inhibitory activity was evaluated against,[3H]spiperone calf caudate (SPC) dopamine receptor. The class given is protein assay. The procedure, abridged: (§1)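 Radioligand displacement used brain homogenates. Four to six test concentrations were each incubated in triplicate. IC50 in nM came from weighted regression analysis.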

Test [2] relates to Rattus norvegicus. Put plainly: Compound was evaluated for the in vivo inhibition of basal prolactin for a time 4 hr after injection in male rats. It is filed as functional. The gist of the method:
(§2)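 Adult male SIV 50 rats were housed singly from the day before, with light from 4 a.m. to 6 p.m. They got a single sc injection and were decapitated 4 h later. Trunk blood was taken and serum pooled from 3 rats per group, with 1–3 groups per dose. Prolactin was measured by double-antibody RIA against NIH rat Prl RP-1. The dose giving a 50% fall in serum prolactin was estimated graphically.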

The target of test [3] is T2, Adrenergic receptor alpha-2 (Rattus norvegicus, UniProt P22086+P19328+P22909).
T2 sequence (P22086 whole entry): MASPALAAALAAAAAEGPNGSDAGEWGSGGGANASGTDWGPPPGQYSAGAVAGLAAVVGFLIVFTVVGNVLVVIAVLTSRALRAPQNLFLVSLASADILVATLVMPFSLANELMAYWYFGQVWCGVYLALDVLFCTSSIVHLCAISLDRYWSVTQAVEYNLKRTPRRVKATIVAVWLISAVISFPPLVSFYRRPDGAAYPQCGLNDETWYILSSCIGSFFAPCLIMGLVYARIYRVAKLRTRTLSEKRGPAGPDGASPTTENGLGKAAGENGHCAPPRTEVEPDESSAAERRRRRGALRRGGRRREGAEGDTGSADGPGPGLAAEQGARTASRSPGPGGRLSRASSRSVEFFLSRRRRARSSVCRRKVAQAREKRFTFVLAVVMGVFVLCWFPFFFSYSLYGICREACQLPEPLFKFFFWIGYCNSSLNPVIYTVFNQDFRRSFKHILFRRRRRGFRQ
T2 sequence (P19328 whole entry): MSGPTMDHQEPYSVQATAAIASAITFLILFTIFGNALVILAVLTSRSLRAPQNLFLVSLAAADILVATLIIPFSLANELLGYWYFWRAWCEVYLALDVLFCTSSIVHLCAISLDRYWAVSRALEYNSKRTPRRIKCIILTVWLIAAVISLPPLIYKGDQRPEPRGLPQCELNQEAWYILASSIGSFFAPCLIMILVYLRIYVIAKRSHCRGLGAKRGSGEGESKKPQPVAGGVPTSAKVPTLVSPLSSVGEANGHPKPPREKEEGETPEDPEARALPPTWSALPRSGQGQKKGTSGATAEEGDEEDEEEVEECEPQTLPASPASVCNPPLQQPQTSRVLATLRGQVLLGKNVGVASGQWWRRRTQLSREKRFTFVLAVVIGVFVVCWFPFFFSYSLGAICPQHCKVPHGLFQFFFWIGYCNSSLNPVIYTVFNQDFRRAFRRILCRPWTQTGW
T2 sequence (P22909 whole entry): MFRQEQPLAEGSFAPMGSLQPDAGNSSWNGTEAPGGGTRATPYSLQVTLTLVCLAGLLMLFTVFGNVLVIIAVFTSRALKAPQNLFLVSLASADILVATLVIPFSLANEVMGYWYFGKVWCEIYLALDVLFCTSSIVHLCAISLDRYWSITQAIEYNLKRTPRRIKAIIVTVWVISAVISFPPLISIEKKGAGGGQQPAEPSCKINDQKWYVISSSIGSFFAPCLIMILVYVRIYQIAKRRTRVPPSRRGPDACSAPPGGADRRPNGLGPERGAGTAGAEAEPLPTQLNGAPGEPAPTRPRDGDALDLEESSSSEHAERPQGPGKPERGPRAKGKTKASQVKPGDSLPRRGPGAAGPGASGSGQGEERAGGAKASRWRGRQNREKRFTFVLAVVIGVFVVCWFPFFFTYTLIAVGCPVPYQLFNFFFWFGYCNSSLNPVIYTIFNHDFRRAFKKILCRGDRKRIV
The test is described as follows: In vitro inhibitory activity was evaluated against,[3H]clonidine (Clon) rat brain minus cerebellum Alpha-2 adrenergic receptor. The class given is tissue-based. The procedure, abridged: as §1

Test [4] has as its target T1, Dopamine receptor. The test is described as follows: In vitro inhibitory activity was evaluated against,[3H]dopamine (DA),calf caudate dopamine receptor. The class given is protein assay. The procedure, abridged:
as §1

Test [5] concerns the target T3, Adrenergic receptor alpha-1 (Rattus norvegicus, UniProt P15823+P23944+P43140).
T3 sequence (P15823 whole entry): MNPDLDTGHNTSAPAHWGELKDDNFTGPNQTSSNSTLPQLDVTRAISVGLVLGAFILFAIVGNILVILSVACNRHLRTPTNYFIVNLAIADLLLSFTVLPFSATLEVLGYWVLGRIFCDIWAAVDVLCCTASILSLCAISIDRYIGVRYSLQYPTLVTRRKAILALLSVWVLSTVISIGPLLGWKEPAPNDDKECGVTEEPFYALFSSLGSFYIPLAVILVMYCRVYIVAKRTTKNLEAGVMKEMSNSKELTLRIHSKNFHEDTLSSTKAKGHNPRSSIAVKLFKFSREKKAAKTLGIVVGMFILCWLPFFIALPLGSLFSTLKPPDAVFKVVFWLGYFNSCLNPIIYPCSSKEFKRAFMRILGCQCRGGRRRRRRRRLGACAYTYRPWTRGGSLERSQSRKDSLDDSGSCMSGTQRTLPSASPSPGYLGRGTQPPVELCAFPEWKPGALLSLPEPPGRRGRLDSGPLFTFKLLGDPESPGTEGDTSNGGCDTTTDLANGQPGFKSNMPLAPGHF
T3 sequence (P23944 whole entry): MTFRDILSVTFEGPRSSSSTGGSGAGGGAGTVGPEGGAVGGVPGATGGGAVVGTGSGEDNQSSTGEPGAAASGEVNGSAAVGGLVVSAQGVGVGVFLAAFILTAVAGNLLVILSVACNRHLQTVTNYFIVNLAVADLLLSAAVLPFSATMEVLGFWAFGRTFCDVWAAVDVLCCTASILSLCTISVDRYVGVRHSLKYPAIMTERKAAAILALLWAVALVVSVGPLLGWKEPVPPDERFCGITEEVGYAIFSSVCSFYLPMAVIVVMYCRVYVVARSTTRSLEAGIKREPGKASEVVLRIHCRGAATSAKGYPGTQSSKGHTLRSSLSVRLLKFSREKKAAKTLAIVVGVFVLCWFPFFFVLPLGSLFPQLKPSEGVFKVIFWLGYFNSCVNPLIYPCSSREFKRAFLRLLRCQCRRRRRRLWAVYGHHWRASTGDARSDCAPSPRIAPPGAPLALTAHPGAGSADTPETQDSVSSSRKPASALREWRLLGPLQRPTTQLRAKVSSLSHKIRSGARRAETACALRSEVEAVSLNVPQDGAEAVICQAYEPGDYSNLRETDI
T3 sequence (P43140 whole entry): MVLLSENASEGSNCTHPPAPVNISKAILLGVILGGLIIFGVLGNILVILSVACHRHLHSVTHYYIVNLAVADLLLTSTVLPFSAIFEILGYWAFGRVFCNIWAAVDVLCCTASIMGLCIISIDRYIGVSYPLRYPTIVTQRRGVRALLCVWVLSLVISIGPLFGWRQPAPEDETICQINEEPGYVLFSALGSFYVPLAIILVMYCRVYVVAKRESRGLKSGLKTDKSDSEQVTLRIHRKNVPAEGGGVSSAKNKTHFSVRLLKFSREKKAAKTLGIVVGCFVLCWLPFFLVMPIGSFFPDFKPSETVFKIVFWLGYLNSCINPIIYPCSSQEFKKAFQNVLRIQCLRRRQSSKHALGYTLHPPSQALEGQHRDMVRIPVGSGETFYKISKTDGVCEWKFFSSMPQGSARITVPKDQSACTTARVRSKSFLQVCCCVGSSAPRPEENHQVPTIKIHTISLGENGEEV
The test is described as follows: In vitro inhibitory activity was evaluated against,[3H]WB 4101 whole rat brain alpha 1-adrenoceptor. The gist of the method:
as §1

Test [6] concerns the target T1, Dopamine receptor. Put plainly: In vitro inhibitory activity was evaluated against [3H]spiperone calf caudate (SPC) dopamine receptor. It is filed as protein assay. The procedure, abridged:
as §1

For test [7], the target named is T1, Dopamine receptor. Put plainly: In vitro inhibitory activity was evaluated against [3H]dopamine (DA) calf caudate dopamine receptor. It is filed as protein assay. The procedure, abridged:
as §1

The subject of test [8] is Rattus norvegicus. Put plainly: Compound was evaluated for the in vivo inhibition of basal prolactin secretion for a time 4 hr after injection in male rats. It is filed as functional. The settings on record: read-out: ID50 (the source's name). The gist of the method:
as §2

For test [9], the target named is Serotonin (5-HT) receptor. Put plainly: In vitro inhibitory activity was evaluated against,[3H]serotonin (5-HT) whole rat brain serotonin receptor.
Test [10] relates to Rattus norvegicus. Put plainly: Compound was evaluated for the in vivo inhibition of basal prolactin secretion for a time 60 min after injection in male rats. The class given is functional. As to conditions: 1 h, read-out: ID50 (the source's name).
In test [11] the target is Serotonin (5-HT) receptor. The test is described as follows: In vitro inhibitory activity was evaluated against,[3H]spiperone rat frontal cortex (SPFC) serotonin receptor. It is filed as tissue-based.
Test [12] deals with Rattus norvegicus. The test is described as follows: Compound was evaluated for the in vivo inhibition of basal prolactin secretion for a time 30 min after injection in male rats. The settings on record: 0.5 h, read-out: ID50 (the source's name). The class given is functional.

Drawing on ChEMBL document CHEMBL1122828, “Resolution and absolute configuration of the potent dopamine agonist N,N-diethyl-N'-[(3 alpha, 4a alpha, 10a beta)-1,2,3,4,4a,5,10,10a- -octahydro-6-hydroxy-1-propyl-3-benzo[g]quinolinyl]sulfamide” (J Med Chem, 1985), this text covers IC50, ID50 and ED50 for 5 compounds.

Each structure is given as a SMILES string.

A word on the IC50: it is the concentration needed to halve the response being measured. A lower IC50 goes with greater potency. With `CCCN1CC(NS(=O)(=O)N(CC)CC)CC2Cc3c(O)cccc3CC21` (racemic) [QUINAGOLIDE], the IC50 against Dopamine receptor [1] is 0.048 µM; in test [3], 5.6 µM; at Dopamine receptor [4], 0.19 µM; in test [5] it was 7.8 µM. The compound further registered an ID50 in the test on Rattus norvegicus [2] of 0.005 mg/kg.

Regarding `CCCN1CC(NS(=O)(=O)N(CC)CC)CC2Cc3c(O)cccc3CC21` (stereo in doubt; (+)1) [QUINAGOLIDE], the IC50 on Dopamine receptor [6] is greater than 10 µM; against Dopamine receptor [7] it was greater than 100 µM; in test [3], greater than 10 µM; in [5], greater than 10 µM. Further, in the test with Rattus norvegicus [8], the ED50 is greater than 3 mg/kg.

On to `CCCN1CC(NS(=O)(=O)N(CC)CC)CC2Cc3c(O)cccc3CC21` (stereo in doubt; -1) [QUINAGOLIDE], for which the IC50 worked out at 0.019 µM on Dopamine receptor [1], 7.4 µM in test [3], 0.075 µM at Dopamine receptor [4] and 6 µM in [5]. Also, the ID50 with Rattus norvegicus [2] stood at 0.0018 mg/kg.

On to `CN1CCc2cccc3c2[C@H]1Cc1ccc(O)c(O)c1-3` [APOMORPHINE], for which the values for the IC50 in test [9], in test [11] and in [5] were greater than 10 µM, 4.5 µM and 7.75 µM, respectively. The ED50 in the test on Rattus norvegicus [10] was 0.081 mg/kg; with Rattus norvegicus [12], 0.058 mg/kg; in the test with Rattus norvegicus [8], greater than 10 mg/kg.

`CCN(CC)S(=O)(=O)N[C@H]1C[C@@H]2c3cccc4[nH]cc(c34)C[C@H]2N(C)C1` [ETISULERGINE]: the IC50 at Dopamine receptor [1] is 0.025 µM; in test [9] it was greater than 5 µM; in test [11], 0.026 µM; in test [3], 0.48 µM; on Dopamine receptor [4], 0.12 µM; in [5] it was 3.3 µM. Moreover, the ED50 in the test with Rattus norvegicus [2] (Rattus norvegicus, 4 h, read-out: ID50 (the source's name)) came to 0.0014 mg/kg.
